PMC2998183 (Journal of nuclear medicine : official publication, Society …, 2010)
One block for each compound: values may come before it. Positions of bridges follow the written chain, without caps; N, C: chain ends. Non-standard residues stand in square brackets, D forms with d. No end group written: not given here. *: point of attachment. DOTA = O=C(O)CN1CCN(CC(=O)O)CCN(CC(=O)*)CCN(CC(=O)O)CC1; Nle = CCCC[C@H](N)C(=O)O

How the values were obtained:
[1] = In vitro serum stability in mouse serum monitored by RP-HPLC; assay type: in vitro ADME; conditions: 37 °C, 24 h
Outline: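 Test compound was labelled with ¹¹¹In in 0.5 M NH₄OAc pH 4.5 at 75°C for 45 min, and unbound ¹¹¹In was scavenged with EDTA. It was purified by C-18 RP-HPLC (20-min 18–28% acetonitrile gradient in 20 mM HCl). The purified label was incubated in mouse serum at 37°C for 24 h, with degradation monitored by RP-HPLC.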

B16/F1 melanoma cells [2] = assay: Cellular internalization in B16/F1 melanoma cells; assay type: cell-based; conditions: 25°C
Outline: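 B16/F1 cells, washed twice in binding medium (DMEM, 25 mM HEPES pH 7.4, 0.2% BSA, 0.3 mM 1,10-phenanthroline), incubated at 25°C for 20, 40, 60, 90 and 120 min (n=3) with ~200,000 cpm HPLC-purified ¹¹¹In-labelled test compound. Cells rinsed in ice-cold 0.2% BSA/0.01 M PBS pH 7.4. Membrane-bound activity stripped with 40 mM sodium acetate pH 4.5, 0.9% NaCl, 0.2% BSA. Internalized activity recovered by 1 N NaOH lysis (5 min). Both fractions gamma-counted.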

B16/F1 melanoma cells [3] = assay: Cellular efflux in B16/F1 melanoma cells; assay type: cell-based; conditions: 2 h after incubating cells in culture medium
Outline: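 B16/F1 cells were loaded with ¹¹¹In-labelled test compound for 2 h at 25°C, then given 2 ice-cold PBS rinses to remove non-specifically bound activity. Radioactivity released into the culture medium was monitored. At 20, 40, 60, 90 and 120 min, cell-surface and intracellular radioactivity were collected separately and gamma-counted.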

[4] = Biodistribution in B16/F1 melanoma-bearing C57 mice; assay type: in vivo, mouse; conditions: female, C57, mouse, urine, iv, 0.037 MBq, total radioactivity, percent injected dose, 0.5 h post-injection
[5] = test system: B16/F1 melanoma-bearing C57 mice; assay: as above; assay type: in vivo, mouse
[6] = Urinary metabolites by RP-HPLC; assay type: in vivo, mouse; conditions: urine, 2 h post-injection
Outline: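 A C57 mouse bearing a B16/F1 flank tumour (1×10⁶ cells s.c., 10 days) received 37 MBq (1 mCi) ¹¹¹In-labelled test compound via the tail vein. It was euthanized at 2 h and urine collected. Urine was centrifuged at 16,000g for 5 min, and aliquots were analysed by RP-HPLC using a 20-min 18–28% acetonitrile/20 mM HCl gradient.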

MC1 receptor = conditions: cited from earlier work
[7] = target: melanocortin-1 (MC1) receptor (Mus musculus, UniProt Q01727); conditions: read-out: MC1 receptor binding affinity; B16/F1 cells; ref [17], [21]; cited from earlier work
Sequence of melanocortin-1 (MC1) receptor (Q01727 whole entry): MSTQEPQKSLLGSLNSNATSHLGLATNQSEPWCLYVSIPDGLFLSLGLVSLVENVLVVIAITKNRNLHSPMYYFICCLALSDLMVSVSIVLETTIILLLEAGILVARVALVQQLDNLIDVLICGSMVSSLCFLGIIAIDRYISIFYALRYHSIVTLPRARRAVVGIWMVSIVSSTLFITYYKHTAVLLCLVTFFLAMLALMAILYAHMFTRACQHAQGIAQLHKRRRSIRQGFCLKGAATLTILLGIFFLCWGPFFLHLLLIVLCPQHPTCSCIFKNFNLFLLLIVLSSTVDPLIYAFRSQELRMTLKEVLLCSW

[8] = test system: B16/F1 melanoma-bearing C57 mice; conditions: mouse, in vivo, 4 h; cited from earlier work

Stability in mouse serum [1]: stable
dose excreted at 0.5 h [4]: 57 ± 3.91%
Tumor uptake with NDP-MSH co-injection as percent of tumor uptake without ([5]; 10 μg non-radiolabeled NDP-MSH co-injection, 2 h): 4.2%
Reduction of kidney uptake value by L-lysine co-injection ([5]; 2 h post-injection): 30%
Renal uptake value as percent of that of ^111In-DOTA-GlyGlu-CycMSH ([5]; 2 h post-injection): 72.8%
Tumor uptake value, times that of ^111In-DOTA-GlyGlu-CycMSH ([5]; 2 h post-injection): 1.86 times
Tumor uptake value, times that of ^111In-DOTA-Re(Arg^11)CCMSH ([5]; 2 h post-injection): 1.12 times
Renal uptake value as percent of that of ^111In-DOTA-GlyGlu-CycMSH ([5]; 4 h post-injection): 82.4%
Tumor uptake value, times that of ^111In-DOTA-Re(Arg^11)CCMSH ([5]; 4 h post-injection): 0.98 times
Tumor uptake value, times that of ^111In-DOTA-Re(Arg^11)CCMSH ([5]; 24 h post-injection): 1.29 times
Percent of tumor activity at 2 h post-injection remaining in tumors at 24 h ([5]; 24 h vs 2 h post-injection): 54.3%
Urinary metabolite analysis by RP-HPLC [6]: remained intact
Compound: CCCC[C@H](NC(=O)CN1CCN(CC(=O)O)CCN(CC(=O)O)CCN(CC(=O)O)CC1)C(=O)N[C@H]1CC(=O)NCCCC[C@@H](C(N)=O)NC(=O)[C@H](Cc2c[nH]c3ccccc23)NC(=O)[C@H](CCCNC(=N)N)NC(=O)[C@@H](Cc2ccccc2)NC(=O)[C@H](Cc2c[nH]cn2)NC1=O [^111In-DOTA-Nle-CycMSHhex, metal not drawn]
Cellular uptake activity internalized (B16/F1 melanoma cells [2]; 20 min post incubation): 72.9±3.5%
Cellular uptake activity internalized (B16/F1 melanoma cells [2]; 120 min post incubation): 88.3±0.7%
Internalized activity remained inside the cells (B16/F1 melanoma cells [3]): 89.5±1.9%

Compound: Ac-Nle-c[Asp-His-DPhe-Arg-Trp-Lys(CONH2)] [MT-II]
MC1 receptor binding affinity compared with native α-MSH peptide (MC1 receptor; ref [27], [28]): higher MC1 receptor binding affinity
MC1 receptor dissociation rate compared with native α-MSH peptide (MC1 receptor; ref [27], [28]): slower MC1 receptor dissociation rate

Compound: DOTA-Gly-Glu-c[Lys-Nle-Glu-His-DPhe-Arg-Trp-Gly-Arg-Pro-Val-Asp] ({DOTA}-GEK[Nle]EH[dF]RWGRPVD; lactam 3-14; not fully specified) [DOTA-GlyGlu-CycMSH]
IC50 [7]: 0.9 nM

Compound: [Ac-Nle^4,Asp^5,D-Phe^7,Lys^11(pz-^99mTc(CO)3)]α-MSH4–11
Melanoma uptake [8]: 4.24 ± 0.94 %ID/g

Compound: [Nle^4, D-Phe^7]- α-MSH [NDP-MSH]
Affinity for the MC1 receptor present on the melanoma cells (MC1 receptor; stated without reference): picomolar

Compound: ^99mTc(CO)3-pz-βAla-Nle-cyclo[Asp-His-D-Phe-Arg-Trp-Lys]-NH2
Kidneys uptake [8]: 32.12 ± 1.57 %ID/g
Liver uptake [8]: 22.86 ± 1.17 %ID/g
Melanoma uptake [8]: 11.31 ± 1.81 %ID/g
